Source: ChEMBL document CHEMBL1125166, “Kinetic and equilibrium binding studies of amsacrine-4-carboxamides: a class of asymmetrical DNA-intercalating agents which bind by threading through the DNA helix” (J Med Chem, 1990)
Where “and” joins values, the source holds several entries; their conditions need not be identical. Equal entries are not always repeated.

Assays:
Nucleic Acid [1] = assay: Association constant for binding to poly(dA-dT) DNA in 0.01 SHE buffer, measured by ethidium displacement method; type: nucleic-acid assay
How it was run: (§1)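 Ethidium displacement in 0.01 SHE buffer with poly(dA-dT) or poly(dG-dC). Association constants corrected for quenching.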

Nucleic Acid [2] = assay: Time constant describing the association profile of calf thymus DNA-drug complexes in 0.1 SHE buffer at 20 degree C after 2 min; type: nucleic-acid assay
How it was run: (§2)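 Stopped-flow association to sonicated calf thymus DNA (~10^6 MW) in 0.1 SHE at 20 °C. Final DNA 200 μM base pairs and final drug 10 μM (ratio 0.05); D/P also varied to 0.10 and 0.20. Absorbance followed at the drug's visible maximum. Traces deconvoluted into exponentials by curve stripping; at least six runs analysed separately and averaged. Amplitudes given as % of summed amplitudes.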

Nucleic Acid [3] = assay: (§3) Fraction of the observed equilibrium absorbance change accounted in the kinetic analysis.; type: nucleic-acid assay
How it was run: (§4)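 SDS-induced dissociation by stopped flow. Drug–calf thymus DNA complex (400 μM base pairs, 20 μM drug, 0.1 SHE) mixed 1:1 with 20 mM SDS (monomer) at 20 °C. Finals: 200 μM DNA, 10 μM drug, 10 mM SDS; D/P also 0.2. Absorbance followed at the visible maximum. Time constants and % amplitudes obtained from exponential fitting. Fraction = resolved amplitude over equilibrium absorbance change on SDS addition.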

Nucleic Acid [4] = assay: Free drug extinction coefficient in 0.1 SHE buffer at the concentration of 50 uM; 9.4 x 10 e-3 epcilonfor equilibrium binding to calf thymus DNA; conditions: Bos taurus
Nucleic Acid [5] = assay: Free drug λmax in 0.1 SHE buffer at the concentration of 50 uM for equilibrium binding to calf thymus DNA
Nucleic Acid [6] = assay: Time constant describing the association profile of calf thymus DNA-drug complexes in 0.1 SHE buffer at 20 degree C after 1 min; type: nucleic-acid assay; how it was run: as §2
Nucleic Acid [7] = assay: Association constant for binding to poly(dG-dC) DNA in 0.01 SHE buffer, measured by ethidium displacement method; type: nucleic-acid assay; how it was run: as §1
Nucleic Acid [8] = assay: Time constant describing the association profile of calf thymus DNA-drug complexes in 0.1 SHE buffer at 20 degree C after 3 min; type: nucleic-acid assay; how it was run: as §2
Nucleic Acid [9] = assay: (§5) Time constant describing the dissociation profile of calf thymus DNA-drug complexes in 0.1 SHE buffer at 20 degree C; type: nucleic-acid assay; how it was run: as §4
Nucleic Acid [10] = assay: Association constant for binding to poly(dA-dT) DNA in 0.01 SHE buffer, measured by ethidium displacement method for equilibrium binding to calf thymus DNA; type: nucleic-acid assay
Nucleic Acid [11] = assay: Percentage of the sum of the amplitudes evaluated in the kinetic experiment; type: nucleic-acid assay; conditions: Bos taurus
Nucleic Acid [12] = assay: Association constant for binding to poly(dG-dC) DNA in 0.01 SHE buffer, measured by ethidium displacement method for equilibrium binding to calf thymus DNA; type: nucleic-acid assay
[13] = Fraction of the observed equilibrium absorbance change accounted in the kinetic analysis; how it was run: as §4
Nucleic Acid [14] = assay: Time constant describing the dissociation profile of calf thymus DNA-drug complexes in 0.1 SHE buffer at 20 degree C.; type: nucleic-acid assay; how it was run: as §4
Nucleic Acid [15] = assay: Percentage of the sum of the amplitudes evaluated in the kinetic experiment.; type: functional; conditions: Bos taurus; how it was run: as §4
Nucleic Acid [16] = assay: Percentage of the sum of the amplitudes in the kinetic experiment.; type: nucleic-acid assay; conditions: Bos taurus
Nucleic Acid [17] = assay: as §3; type: functional; conditions: Bos taurus; how it was run: as §4
Nucleic Acid [18] = assay: (§6) Fraction of the observed equilibrium absorbance change accounted in the kinetic analysis on rates with DNA-ligand ratio.; type: functional; conditions: Bos taurus
Nucleic Acid [19] = assay: as §6; type: nucleic-acid assay; conditions: Bos taurus
Nucleic Acid [20] = assay: as §5; type: nucleic-acid assay; remark: listed apart in the source
How it was run: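 Stopped-flow absorbance at 20 °C, read at the visible absorption maxima. The complex was 400 μM sonicated calf thymus DNA (nucleotide pairs) with 20 μM drug in 0.1 SHE, mixed with an equal volume of 20 mM SDS (monomer) in the same buffer. Final: 200 μM DNA bp, 10 μM drug, 10 mM SDS (1 drug : 20 bp). Exponential decay time constants were resolved.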

Nucleic Acid [21] = assay: Time constant describing the dissociation profile was studied for binding of compound to a poly(dA-dT) DNA; type: nucleic-acid assay
Nucleic Acid [22] = assay: Time constant describing the dissociation profile was studied for binding of compound to a (dA-dT)DNA; type: nucleic-acid assay
Nucleic Acid [23] = assay: Time constant describing the association profile was studied for variation on rates with DNA-ligand ratio.; type: nucleic-acid assay; how it was run: as §2
Nucleic Acid [24] = assay: Percentage of the sum of the amplitudes evaluated in the kinetic experiment for binding of compound to a (dI-dC)DNA; type: functional; conditions: Bos taurus
Nucleic Acid [25] = assay: Fraction of the observed equilibrium absorbance change accounted in the kinetic analysis or binding of compound to a CT-DNA; type: functional; conditions: Bos taurus; how it was run: as §4
Nucleic Acid [26] = assay: Percentage of the sum of the amplitudes evaluated in the kinetic experiment for binding of compound to a CT-DNA; type: nucleic-acid assay; conditions: Bos taurus; how it was run: as §4
Nucleic Acid [27] = assay: Time constant describing the association profile was studied for binding of compound to a poly(dA-dT) DNA; type: nucleic-acid assay
Nucleic Acid [28] = assay: (§7) Fraction of the observed equilibrium absorbance change accounted in the kinetic analysis off rates with DNA-ligand ratio.; type: functional; conditions: Bos taurus; how it was run: as §4
Nucleic Acid [29] = assay: Time constant describing the dissociation profile was studied for binding of compound to a poly(dG-dC) DNA; type: nucleic-acid assay
Nucleic Acid [30] = assay: Fraction of the observed equilibrium absorbance change accounted in the kinetic analysis or binding of compound to a (dA-dT)-DNA; type: functional; conditions: Bos taurus
Nucleic Acid [31] = assay: as §7; type: nucleic-acid assay; conditions: Bos taurus; how it was run: as §4
Nucleic Acid [32] = assay: Fraction of the observed equilibrium absorbance change accounted in the kinetic analysis or binding of compound to a (dG-dC)-DNA; type: nucleic-acid assay; conditions: Bos taurus
Nucleic Acid [33] = assay: Time constant describing the association profile was studied for binding of compound to a (dA-dT)DNA; type: nucleic-acid assay
Nucleic Acid [34] = assay: Percentage of the sum of the amplitudes evaluated in the kinetic experiment for binding of compound to a calf thymus DNA; conditions: Bos taurus
Nucleic Acid [35] = assay: Percentage of the sum of the amplitudes evaluated in the kinetic experiment on rates with DNA-ligand ratio.; type: functional; conditions: Bos taurus; how it was run: as §2

Structure (SMILES)	k0 (Nucleic Acid [1])	Time constant (Nucleic Acid [2])	Activity (Nucleic Acid [3]; Bos taurus)	ε (×10^-3) (Nucleic Acid [4])	λmax (nm) (Nucleic Acid [5])	Time constant (Nucleic Acid [6])	k0 (Nucleic Acid [7])	Time constant (Nucleic Acid [8])	further results
COc1cc(NS(C)(=O)=O)ccc1Nc1c2ccccc2nc2c(C(=O)NCC(O)CO)cccc12 (configuration not stated)	2.51e+06 M⁻¹	40 ms	77 and 88	10.4	425	8 ms	3.71e+07 M⁻¹	110 ms	
Nc1c2ccccc2nc2ccccc12				10.1	399				T1 (Nucleic Acid [9]): 3 ms; T2 (Nucleic Acid [9]): 15 ms; k0 (Nucleic Acid [10]): 1.2e+06 M⁻¹; Relative amplitude (Nucleic Acid [11]): 15% and 12%; k0 (Nucleic Acid [12]): 1.4e+06 M⁻¹; Activity [13]: 50
CN(C)CCNC(=O)c1cccc2c(N)c3ccccc3nc12				9.4	407				T1 (Nucleic Acid [9]): 6 ms; T2 (Nucleic Acid [9]): 28 ms; T3 (Nucleic Acid [9]): 86 ms; T4 (Nucleic Acid [9]): 428 ms; k0 (Nucleic Acid [10]): 2.24e+07 M⁻¹; T2 (Nucleic Acid [2]): 19 ms; T1 (Nucleic Acid [6]): 4 ms; k0 (Nucleic Acid [12]): 5e+07 M⁻¹
COc1cc(NS(C)(=O)=O)ccc1Nc1c2ccccc2nc2c(C(=O)NCCCO)cccc12	950000 M⁻¹	32 ms	85 and 72	10.9	439	4 ms	8.12e+06 M⁻¹	95 ms	Time constant (Nucleic Acid [14]): 58 ms and 157 ms; Relative amplitude (Nucleic Acid [15]): 25% and 35%
COc1cc(NS(C)(=O)=O)ccc1Nc1c2ccccc2nc2c(C(=O)NCCCN(C)C)cccc12	2.34e+06 M⁻¹	15 ms	79 and 92	11.6	441	3 ms	3.98e+06 M⁻¹	66 ms	Relative amplitude (Nucleic Acid [16]): 31% and 39% and 55%
COc1cc(NS(C)(=O)=O)ccc1Nc1c2ccccc2nc2c(C(=O)NCCNCCO)cccc12	2.19e+07 M⁻¹	18 ms	69	11.6	441	3 ms	4.9e+07 M⁻¹	66 ms	Activity (Nucleic Acid [17]): 100; Activity (Nucleic Acid [18]): 68; Activity (Nucleic Acid [19]): 69 and 60
COc1cc(NS(C)(=O)=O)ccc1Nc1c2ccccc2nc2ccccc12	290000 M⁻¹		48	12.1	434		260000 M⁻¹		Time constant (Nucleic Acid [20]): 2 ms and 6 ms
COc1cc(NS(C)(=O)=O)ccc1Nc1c2ccccc2nc2c(C(=O)NCCN(C)C)cccc12	2.45e+07 M⁻¹	24 ms	62	12.9	442	5 ms	6.6e+07 M⁻¹	110 ms	Time constant (Nucleic Acid [21]): 38 ms; Time constant (Nucleic Acid [22]): 7 ms; Time constant (Nucleic Acid [23]): 5 ms; Activity (Nucleic Acid [17]): 97; Relative amplitude (Nucleic Acid [24]): 78%; Activity (Nucleic Acid [25]): 62 and 97; Relative amplitude (Nucleic Acid [26]): 41%; Time constant (Nucleic Acid [27]): 16 ms; Activity (Nucleic Acid [18]): 72; Activity (Nucleic Acid [28]): 97; Time constant (Nucleic Acid [29]): 1640 ms and 3500 ms; Activity (Nucleic Acid [30]): 25 and 70; Activity (Nucleic Acid [31]): 95; Activity (Nucleic Acid [32]): 76 and 99; Time constant (Nucleic Acid [33]): 3 ms; Relative amplitude (Nucleic Acid [34]): 64%; Activity (Nucleic Acid [19]): 62 and 60
COc1cc(NS(C)(=O)=O)ccc1Nc1c2ccccc2nc2c(C(=O)NCC(=O)NCCNCCO)cccc12	2.82e+07 M⁻¹	25 ms		12.3	440	5 ms	6.61e+07 M⁻¹	93 ms	Activity (Nucleic Acid [17]): 100; Activity (Nucleic Acid [18]): 66 and 65; Activity (Nucleic Acid [3]): 66; Relative amplitude (Nucleic Acid [35]): 33% (2×) and 48% and 37%; Activity (Nucleic Acid [19]): 74
COc1cc(NS(C)(=O)=O)ccc1Nc1c2ccccc2nc2c(C(=O)NCCO)cccc12	890000 M⁻¹	31 ms	90 and 80	10.4	441	4 ms	2.4e+06 M⁻¹	100 ms	Time constant (Nucleic Acid [14]): 81 ms and 208 ms
CNC(=O)c1cccc2c(Nc3ccc(NS(C)(=O)=O)cc3OC)c3ccccc3nc12	350000 M⁻¹	7 ms	54 and 79	11.6	438	2 ms	1.51e+06 M⁻¹		Relative amplitude (Nucleic Acid [16]): 52% [middle of 4 runs]; Time constant (Nucleic Acid [14]): 11 ms and 29 ms
